Data published in ChEMBL document CHEMBL1138253, “Cytotoxic and apoptotic activities of novel amino analogues of boswellic acids” (2007).

Tests used:
Format in all cases: functional
[1] = test system: MCF7; assay: Cytotoxicity against human MCF7 cells at 10 uM after 48 hrs; settings: MCF7, 48 h
Method in brief: (§1)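 SRB growth assay. DMSO stock (1 × 10^-2 M) diluted in RPMI-1640 (2 mM glutamine, pH 7.4, 10% FCS, antibiotics). Trypsinized subconfluent cells with >97% viability (trypan blue) seeded at 10^5 cells/ml and grown 24 h, then exposed to compound 48 h at 37 °C, 5% CO2. Fixed with TCA at 4 °C for 1 h, stained with 0.4% SRB, solubilized in 0.01 M Tris pH 10.4, OD read at 540 nm. Run in triplicate; mean of three experiments.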

[2] = test system: DU-145; assay: Cytotoxicity against human DU145 cells at 10 uM after 48 hrs; settings: DU-145, 48 h; method in brief: as §1
[3] = test system: SW-620; assay: Cytotoxicity against human SW620 cells at 10 uM after 48 hrs; settings: SW-620, 48 h; method in brief: as §1
[4] = Cytotoxicity against human 502713 cells at 10 uM after 48 hrs; settings: Homo sapiens, 502713, 48 h; method in brief: as §1
[5] = test system: HT-29; assay: Cytotoxicity against human HT29 cells at 10 uM after 48 hrs; settings: HT-29, 48 h; method in brief: as §1

| SMILES | inhibition at 10 µM [1] | inhibition at 10 µM [2] | inhibition at 10 µM [3] | inhibition at 10 µM [4] | inhibition at 10 µM [5] |
| --- | --- | --- | --- | --- | --- |
| COC(=O)[C@]1(C)[C@@H]2CC[C@]3(C)[C@H](CC=C4[C@@H]5[C@@H](C)[C@H](C)CC[C@]5(C)CC[C@]43C)[C@@]2(C)CC[C@@H]1O | 0% | 0% | 12% | 9% | 0% |
| CC(=O)O[C@H]1CC[C@@]2(C)[C@@H](CC[C@]3(C)[C@@H]2C(=O)C=C2[C@@H]4[C@@H](C)[C@H](C)CC[C@]4(C)CC[C@]23C)[C@@]1(C)N=C=O | 9% | 0% | 20% | 0% | 5% |
| CCCC(=O)N[C@]1(C)[C@@H]2CC[C@]3(C)[C@H](CC=C4[C@@H]5[C@@H](C)[C@H](C)CC[C@]5(C)CC[C@]43C)[C@@]2(C)CC[C@H]1OC(=O)CCC | 0% | 0% | 0% | 7% | 0% |
| COC(=O)[C@]1(C)[C@@H]2CC[C@]3(C)[C@H](C(=O)C=C4[C@@H]5[C@@H](C)[C@H](C)CC[C@]5(C)CC[C@]43C)[C@@]2(C)CC[C@@H]1O | 0% | 0% | 11% | 10% | 3% |
| CCC(=O)N[C@@]1(C)[C@@H](OC(=O)CC)CC[C@@]2(C)[C@H]1CC[C@]1(C)[C@@H]2CC=C2[C@@H]3[C@@H](C)[C@H](C)CC[C@]3(C)CC[C@]21C | 0% | 11% | 13% | 0% | 24% |
| CC(=O)O[C@@H]1CC[C@@]2(C)[C@@H](CC[C@]3(C)[C@@H]2CC=C2[C@@H]4[C@@H](C)[C@H](C)CC[C@]4(C)CC[C@]23C)[C@@]1(C)N=C=O | 30% | 0% | 0% | 0% | 22% |
| CC(=O)O[C@H]1CC[C@@]2(C)[C@@H](CC[C@]3(C)[C@@H]2CC=C2[C@@H]4[C@@H](C)[C@H](C)CC[C@]4(C)CC[C@]23C)[C@@]1(C)N=C=O | 50% | 18% | 6% | 3% | 2% |
| C[C@H]1[C@H](C)CC[C@]2(C)CC[C@]3(C)C(=CC[C@@H]4[C@@]5(C)CC[C@@H](O)[C@](C)(C(=O)O)[C@@H]5CC[C@]43C)[C@H]12 [BOSWELLIC ACID] | 18% | 0% | 2% | 24% | 15% |
| COC(=O)[C@@]1(C)[C@H](O)CC[C@@]2(C)[C@H]1CC[C@]1(C)[C@@H]2CC=C2[C@@H]3[C@@H](C)[C@H](C)CC[C@]3(C)CC[C@]21C | 1% | 13% | 0% | 23% | 0% |
| C[C@H]1[C@H](C)CC[C@]2(C)CC[C@]3(C)C(=CC[C@@H]4[C@@]5(C)CC[C@H](O)[C@](C)(N)[C@@H]5CC[C@]43C)[C@H]12 | 0% | 16% | 63% | 23% | 51% |
| C[C@H]1[C@H](C)CC[C@]2(C)CC[C@]3(C)C(=CC(=O)[C@@H]4[C@@]5(C)CC[C@H](O)[C@](C)(N)[C@@H]5CC[C@]43C)[C@H]12 | 17% | 0% | 7% | 0% | 0% |
| CC(=O)O[C@H]1CC[C@@]2(C)[C@@H](CC[C@]3(C)[C@@H]2CC=C2[C@@H]4[C@@H](C)[C@H](C)CC[C@]4(C)CC[C@]23C)[C@@]1(C)C(=O)O | 15% | 0% | 20% | 12% | 17% |
| CCCC(=O)N[C@@]1(C)[C@@H](OC(=O)CCC)CC[C@@]2(C)[C@H]1CC[C@]1(C)[C@@H]2CC=C2[C@@H]3[C@@H](C)[C@H](C)CC[C@]3(C)CC[C@]21C | 0% | 0% | 21% | 14% | 0% |
| CO[C@@]12[C@H](COC(N)=O)C3=C(C(=O)C(C)=C(N)C3=O)N1C[C@@H]1N[C@@H]12 [MITOMYCIN] | 78% | 56% | 67% | 84% | 63% |
| CC(=O)O[C@@H]1CC[C@@]2(C)[C@@H](CC[C@]3(C)[C@@H]2C(=O)C=C2[C@@H]4[C@@H](C)[C@H](C)CC[C@]4(C)CC[C@]23C)[C@@]1(C)C(=O)O [AKBA] | 12% | 10% | 2% | 8% | 24% |
| C[C@H]1[C@H](C)CC[C@]2(C)CC[C@]3(C)C(=CC(=O)[C@@H]4[C@@]5(C)CC[C@H](O)[C@](C)(C(=O)O)[C@@H]5CC[C@]43C)[C@H]12 | 16% | 3% | 1% | 27% | 0% |
| COC(=O)[C@@]1(C)[C@H](O)CC[C@@]2(C)[C@H]1CC[C@]1(C)[C@@H]2C(=O)C=C2[C@@H]3[C@@H](C)[C@H](C)CC[C@]3(C)CC[C@]21C | 0% | 12% | 1% | 19% | 0% |
| C[C@H]1[C@H](C)CC[C@]2(C)CC[C@]3(C)C(=CC(=O)[C@@H]4[C@@]5(C)CC[C@@H](O)[C@](C)(C(=O)O)[C@@H]5CC[C@]43C)[C@H]12 [11-KETO BOSWELLIC ACID] | 0% | 0% | 7% | 0% | 7% |
| CC(=O)O[C@@H]1CC[C@@]2(C)[C@@H](CC[C@]3(C)[C@@H]2C(=O)C=C2[C@@H]4[C@@H](C)[C@H](C)CC[C@]4(C)CC[C@]23C)[C@@]1(C)N=C=O | 10% | 0% | 0% | 2% | 0% |
| COC(=O)[C@@]1(C)C(=O)CC[C@]2(C)[C@H]3CC=C4[C@@H]5[C@@H](C)[C@H](C)CC[C@]5(C)CC[C@@]4(C)[C@]3(C)CC[C@@H]12 | 0% | 12% | 3% | 27% | 12% |
| CCC(=O)N[C@]1(C)[C@@H]2CC[C@]3(C)[C@H](C(=O)C=C4[C@@H]5[C@@H](C)[C@H](C)CC[C@]5(C)CC[C@]43C)[C@@]2(C)CC[C@H]1OC(=O)CC | 4% | 0% | 0% | 24% | 0% |
| CC(=O)O[C@H]1C(=O)[C@@]2(C)[C@H]([C@H](OC(=O)c3ccccc3)[C@]3(O)C[C@H](OC(=O)[C@H](O)[C@@H](NC(=O)c4ccccc4)c4ccccc4)C(C)=C1C3(C)C)[C@]1(OC(C)=O)CO[C@@H]1C[C@@H]2O [PACLITAXEL] | 46% | 53% | 41% | 26% | 76% |
| C[C@H]1[C@H](C)CC[C@]2(C)CC[C@]3(C)C(=CC[C@@H]4[C@@]5(C)CC[C@H](O)[C@](C)(C(=O)O)[C@@H]5CC[C@]43C)[C@H]12 | 18% | 1% | 15% | 18% | 11% |
| COC(=O)[C@@]1(C)C(=O)CC[C@]2(C)[C@H]3C(=O)C=C4[C@@H]5[C@@H](C)[C@H](C)CC[C@]5(C)CC[C@@]4(C)[C@]3(C)CC[C@@H]12 | 3% | 13% | 2% | 20% | 5% |
| CC(=O)N[C@@]1(C)[C@@H](OC(C)=O)CC[C@@]2(C)[C@H]1CC[C@]1(C)[C@@H]2CC=C2[C@@H]3[C@@H](C)[C@H](C)CC[C@]3(C)CC[C@]21C | 2% | 6% | 43% | 0% | 27% |
| CC(=O)O[C@H]1CC[C@@]2(C)[C@@H](CC[C@]3(C)[C@@H]2C(=O)C=C2[C@@H]4[C@@H](C)[C@H](C)CC[C@]4(C)CC[C@]23C)[C@@]1(C)C(=O)O | 21% | 0% | 0% | 23% | 19% |
| CC(=O)O[C@@H]1CC[C@@]2(C)[C@@H](CC[C@]3(C)[C@@H]2CC=C2[C@@H]4[C@@H](C)[C@H](C)CC[C@]4(C)CC[C@]23C)[C@@]1(C)C(=O)O | 0% | 0% | 5% | 20% | 36% |
| CC(=O)N[C@]1(C)[C@@H]2CC[C@]3(C)[C@H](CC=C4[C@@H]5[C@@H](C)[C@H](C)CC[C@]5(C)CC[C@]43C)[C@@]2(C)CC[C@H]1OC(C)=O | 57% | 8% | 0% | 7% | 0% |
